Measured values: ChEMBL document CHEMBL3351653, “One-pot heterogeneous synthesis of Δ(3)-tetrahydrocannabinol analogues and xanthenes showing differential binding to CB(1) and CB(2) receptors” (Eur J Med Chem, 2014)

Key:
[1] = biological target: Cannabinoid receptor 1 (Homo sapiens, UniProt P21554); test: Displacement of [3H]CP55940 from human cannabinoid CB1 receptor expressed in CHO-K1 cells by liquid scintillation counting; assay type: cell-based
[2] = biological target: T1, Cannabinoid receptor 2 (Homo sapiens, UniProt P34972); test: Displacement of [3H]CP55940 from human cannabinoid CB2 receptor expressed in CHO-K1 cells by liquid scintillation counting; assay type: cell-based
[3] = biological target: T1, Cannabinoid receptor 2; test: Partial agonist activity at human cannabinoid CB2 receptor expressed in CHO-K1 cells assessed as [S35]GTPgammaS binding by scintillation counting; assay type: functional, cell-based
Method in brief: (§1)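 CB2 membranes held on ice with […] and 0.1 nM [35S]-GTPγS in buffer with 0.5% fatty-acid-free BSA. GF/B filtration, washing in ice-cold 50 mM Tris-HCl pH 7.4 with 0.1% BSA, then scintillation counting. Specific binding is signal minus the excess-GTPγS residual. Three independent experiments in triplicate.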

[4] = biological target: T1, Cannabinoid receptor 2; test: Partial agonist activity at human cannabinoid CB2 receptor expressed in CHO-K1 cells assessed as [S35]GTPgammaS binding by scintillation counting relative to vehicle treated control; assay type: functional, cell-based
Method in brief: as §1, with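 “BSA. Reaction started by adding compound, vehicle or CP55940.” for “BSA.”, “residual. Results given as % of vehicle control.” for “residual.”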

Sequence of Cannabinoid receptor 1 (P21554 whole entry): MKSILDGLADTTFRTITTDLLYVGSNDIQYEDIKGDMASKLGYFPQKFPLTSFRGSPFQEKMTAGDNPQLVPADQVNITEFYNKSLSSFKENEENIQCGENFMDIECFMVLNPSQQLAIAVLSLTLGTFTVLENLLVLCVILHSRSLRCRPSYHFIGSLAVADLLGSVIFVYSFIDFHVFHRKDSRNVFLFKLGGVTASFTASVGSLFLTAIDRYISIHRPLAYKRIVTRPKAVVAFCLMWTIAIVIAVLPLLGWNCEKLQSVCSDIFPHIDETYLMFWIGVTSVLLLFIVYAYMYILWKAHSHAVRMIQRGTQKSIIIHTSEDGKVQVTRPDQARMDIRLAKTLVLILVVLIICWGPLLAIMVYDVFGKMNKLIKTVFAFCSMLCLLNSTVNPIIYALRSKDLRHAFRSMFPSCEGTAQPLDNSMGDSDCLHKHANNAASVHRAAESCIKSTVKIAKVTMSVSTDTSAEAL
T1 sequence (P34972 whole entry): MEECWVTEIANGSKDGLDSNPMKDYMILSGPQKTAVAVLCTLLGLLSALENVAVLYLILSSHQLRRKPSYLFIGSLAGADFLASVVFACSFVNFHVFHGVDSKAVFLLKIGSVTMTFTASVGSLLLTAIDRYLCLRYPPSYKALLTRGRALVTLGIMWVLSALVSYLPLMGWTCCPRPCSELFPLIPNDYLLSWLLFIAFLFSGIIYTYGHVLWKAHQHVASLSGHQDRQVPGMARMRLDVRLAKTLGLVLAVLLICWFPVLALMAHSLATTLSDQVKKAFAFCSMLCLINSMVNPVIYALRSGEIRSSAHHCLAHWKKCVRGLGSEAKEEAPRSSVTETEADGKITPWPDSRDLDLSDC

| Structure (SMILES) | Ki [1] [nM] | Ki [2] [nM] | EC50 [3] [nM] | Emax [4] [%] |
| --- | --- | --- | --- | --- |
| Cc1c(O)ccc2c1OC1=C(CC[C@@H](C)C1)C2(C)C | > 10000 | 1000 |  |  |
| CCCCCc1cc(O)c2c(c1)OC1=C(CC[C@@H](C)C1)C2(C)C | 1100 | 470 | 930 | 152 |
| CCCCCc1cc(O)c2c(c1)OC(C)(C)C1=C2C[C@@H](C)CC1 |  |  |  | 146 |
| Cc1cc(O)c2c(c1)OC(C)(C)C1=C2C[C@H](C)CC1 | 1000 | 660 |  |  |
| CCc1cc2c(cc1O)OC(C)(C)C1=C2C[C@H](C)CC1 | > 10000 | > 10000 |  |  |
| C[C@@H]1CCC2=C(C1)c1ccc(O)cc1OC2(C)C | > 10000 | > 10000 |  |  |
| C[C@@H]1CCC2=C(C1)Oc1cc(O)ccc1C2(C)C | > 10000 | 4200 |  |  |
| CCCCCc1cc(O)c2c(c1)OC(C)(C)C1=C2C[C@H](C)CC1 |  |  |  | 133 |
| Cc1cc(O)c2c(c1)OC1=C(CC[C@@H](C)C1)C2(C)C | > 10000 | > 10000 |  |  |
| CCCCCc1cc(O)c2c(c1)OC1=C(CC[C@H](C)C1)C2(C)C | 2100 | 180 | 820 | 167 |
| CCc1cc2c(cc1O)OC1=C(CC[C@@H](C)C1)C2(C)C | > 10000 | 510 |  |  |
| Cc1c(O)ccc2c1OC(C)(C)C1=C2C[C@H](C)CC1 | > 10000 | > 10000 |  |  |
